Several values for one entry are separate records, joined by “and”; a condition that tells them apart may be missing. Equal entries are not always repeated.
How the values were obtained:
[1] = In vitro growth inhibition against C-26 cells incubated for 72 hr using cytotoxicity assay; assay type: functional, cell-based, Mus musculus
Summary of the method: (§1)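 Methylene blue staining assay. Exponentially growing cells plated, incubated 24 h, then drugs added at various concentrations (saline for controls), four wells per variant. Drug exposure 4, 24 or 72 h, then washed and grown in fresh medium to 72 h total. Cells fixed in 2.5% glutaraldehyde, stained with 1% MB in 0.1 M borate pH 8.5, dye extracted with 0.1 N HCl at 37 °C, OD read at 620 nm. IC50 given as mean ± SD from at least two experiments.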

[2] = In vitro growth inhibition against C-26 cells incubated for 24 hr using cytotoxicity assay; assay type: functional, cell-based, Mus musculus; summary of the method: as §1
[3] = Solubility was determined in DDW(double distilled water) at 37 degrees Centigrade; assay type: physicochemical; details: buffer
OV-1063 [4] = assay: In vitro growth inhibition against OV-1063 cells incubated for 4 hr using cytotoxicity assay; assay type: functional, cell-based, Homo sapiens; summary of the method: as §1
[5] = In vitro growth inhibition against C-26 cells incubated for 4 hr using cytotoxicity assay; assay type: functional, cell-based, Mus musculus; summary of the method: as §1
OV-1063 [6] = assay: In vitro growth inhibition against OV-1063 cells incubated for 72 hr using cytotoxicity assay; assay type: functional, cell-based, Homo sapiens; summary of the method: as §1
OV-1063 [7] = assay: In vitro growth inhibition against OV-1063 cells incubated for 24 hr using cytotoxicity assay; assay type: functional, cell-based, Homo sapiens; summary of the method: as §1

For CISPLATIN, the IC50 [1] was 0.2 µM, the IC50 [2] was 0.6 µM and the Solubility [3] was 2100 µg/mL. For the same substance, the IC50 (OV-1063 [4]) was 2 µM, the IC50 [5] was 1.5 µM and the IC50 (OV-1063 [6]) was 0.5 µM. It also gave an IC50 (OV-1063 [7]) of 0.7 µM.

For TRANSPLATIN, the IC50 [1] was 41 µM, the IC50 [2] was 46 µM and the Solubility [3] was 240 µg/mL. For the same substance, the IC50 (OV-1063 [4]) was 81 µM, the IC50 [5] was 64 µM and the IC50 (OV-1063 [6]) was 52 µM. The IC50 (OV-1063 [7]) was 73 µM.

With cis-[ptcl2(NH3)(4-pic)] the IC50 [1] was 11 µM and 3.7 µM, the IC50 [2] was 11 µM and 4.7 µM and the IC50 (OV-1063 [4]) was 18 µM and 6 µM. The IC50 [5] was 12 µM and 5.1 µM, the IC50 (OV-1063 [6]) was 14 µM and 4 µM and the IC50 (OV-1063 [7]) was 16 µM and 5.1 µM.

Work on trans-[ptcl2(4-pic)(pip)] yielded an IC50 [1] of 1.75 µM, an IC50 [2] of 2.5 µM and a Solubility [3] of 30 µg/mL. For the same substance, the IC50 (OV-1063 [4]) was 6.5 µM, the IC50 [5] was 4.5 µM and the IC50 (OV-1063 [6]) was 4.5 µM. For the same substance, the IC50 (OV-1063 [7]) was 6 µM.

trans-[ptcl2(4-pic)(pz)] HCl gave an IC50 [1] of 3.5 µM, an IC50 [2] of 4.5 µM and a Solubility [3] of 7500 µg/mL. It also gave an IC50 (OV-1063 [4]) of 7.4 µM, an IC50 [5] of 5.5 µM and an IC50 (OV-1063 [6]) of 5.1 µM. The IC50 (OV-1063 [7]) was 6 µM.

Reference: ChEMBL document CHEMBL1135653, “Novel apoptosis-inducing trans-platinum piperidine derivatives: synthesis and biological characterization” (J Med Chem, 2002)
